The structures appear in SMILES notation.

For assay [1], the target named is T1, Carboxypeptidase A1 (Bos taurus, UniProt P00730).
T1 sequence (P00730 whole entry): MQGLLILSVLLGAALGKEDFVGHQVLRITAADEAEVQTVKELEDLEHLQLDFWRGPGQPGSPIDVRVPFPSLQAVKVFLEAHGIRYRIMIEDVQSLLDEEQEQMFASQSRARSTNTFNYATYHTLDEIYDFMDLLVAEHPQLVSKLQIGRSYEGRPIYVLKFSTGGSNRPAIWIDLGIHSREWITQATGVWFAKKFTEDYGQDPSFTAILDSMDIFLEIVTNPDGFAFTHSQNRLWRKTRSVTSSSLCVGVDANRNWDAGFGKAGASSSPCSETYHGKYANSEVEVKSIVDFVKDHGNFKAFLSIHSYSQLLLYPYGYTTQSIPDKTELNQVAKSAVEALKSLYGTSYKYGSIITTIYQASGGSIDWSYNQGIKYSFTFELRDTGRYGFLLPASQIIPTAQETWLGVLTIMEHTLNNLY
The assay is described as follows: Inhibition of bovine carboxypeptidase A using N-(4-methoxyphenylazoformyl)-Phe-OH as substrate preincubated for 2 mins followed by susbtrate addition measured for 15 mins at 30 secs interval. The essentials: (§1)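 Compound was pre-incubated with enzyme before the activity assay, either briefly (2 min) or long (3 h), to test for time-dependent inhibition.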

In assay [2] the target is T1, Carboxypeptidase A1. The assay is described as follows: Inhibition of bovine carboxypeptidase A using N-(4-methoxyphenylazoformyl)-Phe-OH as substrate preincubated for 3 hrs followed by susbtrate addition measured for 15 mins at 30 secs interval. An outline of the steps: as §1
The target of assay [3] is T2, Carboxypeptidase A1 (Homo sapiens) (UniProt P15085).
T2 sequence (whole entry): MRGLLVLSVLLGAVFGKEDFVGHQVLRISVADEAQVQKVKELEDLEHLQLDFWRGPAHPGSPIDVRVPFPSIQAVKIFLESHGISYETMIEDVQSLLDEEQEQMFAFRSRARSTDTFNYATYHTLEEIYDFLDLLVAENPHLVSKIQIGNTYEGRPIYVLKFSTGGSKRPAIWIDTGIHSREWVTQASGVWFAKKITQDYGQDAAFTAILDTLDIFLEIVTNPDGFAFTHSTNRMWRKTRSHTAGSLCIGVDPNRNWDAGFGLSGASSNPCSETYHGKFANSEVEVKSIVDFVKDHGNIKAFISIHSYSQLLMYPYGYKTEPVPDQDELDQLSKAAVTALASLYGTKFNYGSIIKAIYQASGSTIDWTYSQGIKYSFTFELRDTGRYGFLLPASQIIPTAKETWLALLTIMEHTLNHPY
Put plainly: (§2) Irreversible inhibition of recombinant human carboxypeptidase A1 expressed in Pichia pastoris using N-(4-methoxyphenylazoformyl)-Phe-OH as substrate measured for 600 secs by double reciprocal plot analysis.

The target of assay [4] is T3, Carboxypeptidase A1 (Homo sapiens, UniProt P15085).
T3 sequence (P15085 whole entry): T2 sequence (whole entry)
The description is as §2. The following applies: read-out: Ki(app).

One may read the IC50 as the concentration needed to halve the response being measured. Read a low IC50 as higher potency. `CCC[C@H](C(=O)O)[C@@H]1CO1` (racemic): the IC50 at Carboxypeptidase A1 [1] turned out to be 115 µM; on Carboxypeptidase A1 [2], 1.13 µM.
Consider `CC(C)C[C@H](C(=O)O)[C@H]1CS1` (racemic), for which the IC50 at Carboxypeptidase A1 [2] is 31.9 µM.
Regarding `O=C(O)[C@@H](CC1CCC1)[C@@H]1CO1` (racemic), the IC50 against Carboxypeptidase A1 [1] stood at 57.9 µM; on Carboxypeptidase A1 [2], 1.13 µM.
On to `CC(C)C[C@H](C(=O)O)[C@H]1CO1` (racemic), for which inhibition at Carboxypeptidase A1 [2] was half-maximal at 0.57 µM (IC50).
`O=C(O)[C@@H](Cc1ccc(I)cc1)[C@@H]1CO1` (racemic): the IC50 against Carboxypeptidase A1 [1] was 48.3 µM; at Carboxypeptidase A1 [2], 1.04 µM. For the same compound, in assay [3], the Kinact came out at 0.6 min⁻¹. At Carboxypeptidase A1 [4], the Ki came to 413 µM.
Regarding `O=C(O)[C@@H](CCc1ccccc1)[C@@H]1CS1` (racemic), on Carboxypeptidase A1 [2], half-maximal inhibition (IC50) was put at 16.4 µM.
On to `O=C(O)[C@@H](CC1CC1)[C@H]1CS1` (racemic), for which the IC50 against Carboxypeptidase A1 [1] worked out at 174 µM; on Carboxypeptidase A1 [2], 1.8 µM.
Consider `CC(C)C[C@H](C(=O)O)[C@@H]1CS1` (racemic), for which the IC50 came out at 14 µM against Carboxypeptidase A1 [1] and 0.26 µM at Carboxypeptidase A1 [2]. Also, the Kinact in assay [3] came to 0.52 min⁻¹. Also, the Ki at Carboxypeptidase A1 [4] turned out to be 56 µM.
The corresponding values for `O=C(O)[C@@H](Cc1ccc(F)cc1)[C@@H]1CO1` (racemic) are 21.9 µM, 0.51 µM, 0.71 min⁻¹ and 238 µM.
Consider `O=C(O)[C@@H](CC1CCC1)[C@H]1CS1` (racemic), for which the concentration for half-maximal inhibition (IC50) at Carboxypeptidase A1 [1] turned out to be 60 µM; at Carboxypeptidase A1 [2] it was 0.97 µM.
As for `CCC[C@H](C(=O)O)[C@@H]1CS1` (racemic), the IC50 against Carboxypeptidase A1 [1] was 31.9 µM; at Carboxypeptidase A1 [2], 0.6 µM. In addition, in assay [3], the Kinact came to 0.82 min⁻¹. The Ki on Carboxypeptidase A1 [4] was 294 µM.
For `O=C(O)[C@@H](Cc1ccc(I)cc1)[C@H]1CS1` (racemic) the same measures were 46.3 µM, 0.96 µM, 0.69 min⁻¹ and 289 µM.
Compound `CC(C)C[C@H](C(=O)O)[C@@H]1CO1` (racemic) showed an IC50 against Carboxypeptidase A1 [2] of 33.1 µM.
The same measure, in the same setting: to `O=C(O)[C@@H](CCc1ccccc1)[C@@H]1CO1` (racemic) belongs 8.25 µM.
For the compound `O=C(O)[C@@H](Cc1ccc(F)cc1)[C@H]1CS1` (racemic), the IC50 worked out at 18.7 µM against Carboxypeptidase A1 [1] and 0.47 µM on Carboxypeptidase A1 [2]. Further, in assay [3], the Kinact was 0.47 min⁻¹. Also, at Carboxypeptidase A1 [4], the Ki is 60.4 µM.
As for `O=C(O)[C@@H](CC1CC1)[C@@H]1CO1` (racemic), the IC50 against Carboxypeptidase A1 [1] was 276 µM; against Carboxypeptidase A1 [2], 11.2 µM.
